Results: ChEMBL document CHEMBL3739287, “Diversification of edaravone via palladium-catalyzed hydrazine cross-coupling: Applications against protein misfolding and oligomerization of beta-amyloid” (Bioorg Med Chem Lett, 2016)

Legend:
[1] = biological target: T1, Amyloid-beta precursor protein (Homo sapiens, UniProt P05067); assay: Inhibition of N-alpha-biotinyl-amyloid beta (1 to 42 residues) (unknown origin) oligomerization incubated for 1 hr by sandwich biotin-avidin assay
Outline: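 Sub-nanomolar detection of N-α-biotinyl-Aβ(1–42) oligomers using single-site NeutrAvidin capture with labeled streptavidin detection. The format recognizes multimeric (>20 kDa) oligomers but not monomer. Compounds were tested over 1–50 μM to build dose-response curves, from which IC50 was determined.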

[2] = biological target: T1, Amyloid-beta precursor protein; assay: Inhibition of amyloid beta (1 to 40 residues) (unknown origin) aggregation at 25 uM incubated for 72 hrs by Thioflavin T assay
Outline: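 Kinetic ThT aggregation format: monomeric Aβ40 (20 μM) with ThT (8 μM) and compound at a single 25 μM concentration. Fluorescence was followed over 72 h, and percent inhibition of aggregation was taken at 72 h.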

[3] = biological target: T1, Amyloid-beta precursor protein; assay: Inhibition of amyloid beta (1 to 40 residues) (unknown origin) aggregation incubated for 72 hrs by Thioflavin T assay
Outline: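 Aβ40 (20 μM) aggregation in a kinetic format with ThT (8 μM), fluorescence read over 72 h. IC50 came from dose-response curves of percent inhibition and was collected only for compounds giving >50% inhibition at 25 μM in this assay and IC50 <50 μM in the bio-Aβ42 oligomer assay.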

T1 sequence (P05067 whole entry, the tested form may be a part): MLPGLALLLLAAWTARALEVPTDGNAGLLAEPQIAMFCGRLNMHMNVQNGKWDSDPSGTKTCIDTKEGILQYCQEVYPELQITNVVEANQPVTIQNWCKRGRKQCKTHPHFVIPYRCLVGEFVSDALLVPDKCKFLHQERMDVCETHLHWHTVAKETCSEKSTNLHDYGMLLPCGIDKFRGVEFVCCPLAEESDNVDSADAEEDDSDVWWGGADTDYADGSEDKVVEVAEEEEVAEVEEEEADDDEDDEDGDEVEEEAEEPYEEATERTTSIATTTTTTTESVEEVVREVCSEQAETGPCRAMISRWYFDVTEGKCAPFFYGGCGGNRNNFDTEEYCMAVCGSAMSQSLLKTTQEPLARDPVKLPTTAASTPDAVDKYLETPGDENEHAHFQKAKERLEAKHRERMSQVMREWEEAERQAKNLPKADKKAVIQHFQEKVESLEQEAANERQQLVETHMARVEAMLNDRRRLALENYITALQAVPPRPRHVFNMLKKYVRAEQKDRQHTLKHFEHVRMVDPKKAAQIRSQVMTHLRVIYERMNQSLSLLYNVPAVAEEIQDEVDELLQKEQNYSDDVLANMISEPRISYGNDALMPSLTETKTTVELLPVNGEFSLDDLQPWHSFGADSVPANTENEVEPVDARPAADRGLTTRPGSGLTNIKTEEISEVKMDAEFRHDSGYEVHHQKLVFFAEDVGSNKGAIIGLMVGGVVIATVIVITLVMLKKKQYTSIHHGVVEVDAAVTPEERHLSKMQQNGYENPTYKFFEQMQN

| SMILES | IC50 [1] [µM] | inhibition [2] [%] | IC50 [3] [µM] |
| --- | --- | --- | --- |
| CC1=NN(c2cc(F)ccc2C)C(=O)C1 | > 50 | 26.2 |  |
| CC1=NN(c2cccc(N3CCCC3)c2)C(=O)C1 | 16.8 | 47 |  |
| CC1=NN(c2ccc(C)cc2)C(=O)C1 | > 50 | 16.3 |  |
| COc1cc(F)cc(N2N=C(C)CC2=O)c1 | > 50 | 26.4 |  |
| CC1=NN(c2ccc(C(F)(F)F)cc2)C(=O)C1 | > 50 | 56.3 |  |
| CC1=NN(c2ccc(-c3cccnc3)cc2)C(=O)C1 | 3.9 | 53.2 | 14.5 |
| CC1=NN(c2ccccc2C)C(=O)C1 | > 50 | 22.7 |  |
| CC1=NN(c2cccc(C)c2)C(=O)C1 | > 50 | 30.9 |  |
| CCc1ccccc1N1N=C(C)CC1=O | > 50 | 26.3 |  |
| COc1cc(N2N=C(C)CC2=O)nc(OC)n1 | > 50 | 48.2 |  |
| COc1ccc(-c2ccc(N3N=C(C)CC3=O)cc2)cc1 | 5.1 | 69.6 | 3.4 |
| CC1=NN(c2ccc(-c3ccccc3)cc2)C(=O)C1 | 19.5 | 78.7 | 5.6 |
| CC1=NN(c2cc(C)ccc2C)C(=O)C1 | > 50 | 7.4 |  |
| COc1cccc(N2N=C(C)CC2=O)c1 | > 50 | 39.7 | > 50 |
| CC1=NN(c2ccccc2)C(=O)C1 [EDARAVONE] | > 50 | 17.2 |  |
| CC1=NN(c2cccnc2)C(=O)C1 | > 50 | 20.2 |  |
| CC1=NN(c2ccc3ccccc3c2)C(=O)C1 | > 50 | 56.2 |  |
| CC1=NN(c2ccc(-n3cccc3)cc2)C(=O)C1 | 4 | 60.6 | 26 |
| CC1=NN(c2cccc(COCc3ccccc3)c2)C(=O)C1 | 2.9 | 53.4 | 27 |
| CC1=NN(c2ccc(N(c3ccccc3)c3ccccc3)cc2)C(=O)C1 | 4 | 50.7 | > 50 |
| CC1=NN(c2ccc(-n3c(-c4ccccc4)cc4ccccc43)cc2)C(=O)C1 | 3.5 | 71.4 | 19.6 |
| CC1=NN(c2ccc(C)c(F)c2)C(=O)C1 | > 50 | 49 |  |
